Experimental data published in ChEMBL document CHEMBL1828516, “Discovery of novel alkylated (bis)urea and (bis)thiourea polyamine analogues with potent antimalarial activities” (J Med Chem, 2011).
Active and inactive are the calls of the source. The calls are words filed in the database; no cut-off is given here.

Tests used:
Plasmodium falciparum [1] = test: Antimalarial activity against drug-sensitive Plasmodium falciparum 3D7 infected in human erythrocytes after 96 hrs by SYBR Green I-based fluorescence assay; type: functional, organism-based; conditions: 3D7, 96 h
Outline: (§1)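 Ring-stage cultures synchronized with 10% D-sorbitol, grown in O+ human erythrocytes in RPMI-1640 with HEPES, hypoxanthine, glucose, gentamycin and Albumax II under 5% CO2/5% O2/90% N2 at 37°C. Compounds in DMSO (<0.013%), serially diluted, added at 1% parasitemia, 2% hematocrit. Static 96 h incubation, then SYBR Green I lysis buffer for 1 h in dark. Fluorescence at ex 485/em 538 nm.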

Plasmodium falciparum [2] = test: Antimalarial activity against […] Plasmodium falciparum HB3 infected in human erythrocytes after 96 hrs by SYBR Green I-based fluorescence assay; type: functional, organism-based; conditions: HB3, 96 h; outline: as §1
Plasmodium falciparum [3] = test: Antimalarial activity against antifolate-resistant Plasmodium falciparum W2 infected in human erythrocytes after 96 hrs by SYBR Green I-based fluorescence assay; type: functional, organism-based; conditions: W2, 96 h; outline: as §1
Plasmodium falciparum [4] = test: Resistance ratio of IC50 for Plasmodium falciparum W2 to IC50 for Plasmodium falciparum 3D7; type: functional
Outline: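 Ratio of W2 IC50 to 3D7 IC50, both from the 96 h SYBR Green I fluorescence assay.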

Plasmodium falciparum [5] = test: Antimalarial activity against Plasmodium falciparum assessed as inhibition of DNA replication at 2 times IC50 after 72 hrs by FITC-SYBR Green I-based flow cytometry; type: functional, organism-based
Plasmodium falciparum [6] = test: Antimalarial activity against Plasmodium falciparum 3D7 infected in human erythrocytes assessed as decrease in parasitemia at 2 times IC50 after 72 hrs by giemsa staining method; type: functional, organism-based
Outline: (§2)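 P. falciparum 3D7 in O+ human erythrocytes, treated at 2xIC50 for 72 h. Parasitemia scored microscopically on Giemsa-stained smears, counting 100 parasites per slide 10x, alongside SYBR Green I DNA quantitation. Parasitemia compared at 0 h and 72 h. Three independent experiments in triplicate, mean ± S.E.; Student t-test, P<0.05.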

HepG2 = test: Cytotoxicity against human HepG2 cells after 48 hrs by lactate dehydrogenase assay; type: cell-based; conditions: hepg2, 48 h
Outline: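 HepG2 cells in DMEM with 10% heat-inactivated FBS, 37°C, 5% CO2. Cells pelleted at 250xg, supernatant LDH activity read colorimetrically as NADH at 450 nm after 30 min at room temperature. Duplicate, at least two biological repeats, mean ± S.E.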

[7] = Selectivity index, ratio of GI50 for human HepG2 cells to IC50 for Plasmodium falciparum 3D7; type: functional
Plasmodium falciparum [8] = test: Antimalarial activity against Plasmodium falciparum assessed as increase in 1N ring or trophozoite stage parasites at 2 times IC50 after 72 hrs by FITC-SYBR Green I-based flow cytometry; type: functional, organism-based
Plasmodium falciparum [9] = test: Antimalarial activity against Plasmodium falciparum assessed as reduction in 2N schizont stage parasites at 2 times IC50 after 72 hrs by FITC-SYBR Green I-based flow cytometry; type: functional, organism-based
Plasmodium falciparum [10] = test: Antimalarial activity against Plasmodium falciparum assessed as reduction in >2N schizont stage parasites at 2 times IC50 after 72 hrs by FITC-SYBR Green I-based flow cytometry; type: functional, organism-based
Plasmodium falciparum [11] = test: Cytostatic activity against Plasmodium falciparum 3D7 infected in human erythrocytes at 2 times IC50 after 72 hrs by giemsa staining method; type: functional, organism-based; outline: as §2
Plasmodium falciparum [12] = test: Antimalarial activity against Plasmodium falciparum 3D7 infected in human erythrocytes assessed as decrease in parasitemia at 2 times IC50 up to 72 hrs by SYBR Green I-based fluorescence assay in the presence of putrescine; type: functional, organism-based
Outline: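 Early-ring 3D7 cultures treated at 2xIC50 with 1 mM putrescine added after 24 h or 48 h, then incubated a further 24 or 48 h. Parasitemia followed over 72 h by SYBR Green I lysis fluorescence, as in the MSF assay. At least three biological repeats in duplicate, mean ± S.E.; two-way ANOVA, P<0.05.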

Plasmodium falciparum [13] = test: Antimalarial activity against Plasmodium falciparum assessed as inhibition of nuclear division measuring 1N ring or trophozoite stage parasites at 2 times IC50 after 72 hrs by FITC-SYBR Green I-based flow cytometry (reference value: 28 %); type: functional; set-up: scale not given: the % may be the effect or the level left
Plasmodium falciparum [14] = test: Antimalarial activity against Plasmodium falciparum assessed as inhibition of nuclear division measuring 2N schizont stage parasites at 2 times IC50 after 72 hrs by FITC-SYBR Green I-based flow cytometry (reference value: 38 %); type: functional; set-up: scale not given: the % may be the effect or the level left
Plasmodium falciparum [15] = test: Antimalarial activity against Plasmodium falciparum assessed as inhibition of nuclear division measuring >2N schizont stage parasites at 2 times IC50 after 72 hrs by FITC-SYBR Green I-based flow cytometry (reference value: 34 %); type: functional; set-up: scale not given: the % may be the effect or the level left
Trypanosoma brucei = test: Antitrypanosomal activity against Trypanosoma brucei; type: functional, organism-based

SMILES	IC50 (Plasmodium falciparum [1]) [nM]	IC50 (Plasmodium falciparum [2]) [nM]	IC50 (Plasmodium falciparum [3]) [nM]	DNA replication inhibition (active/inactive) (Plasmodium falciparum [5])	Activity (Plasmodium falciparum [6])	GI50 (HepG2) [nM]	Activity (Plasmodium falciparum [8])	Activity (Plasmodium falciparum [9])	Activity (Plasmodium falciparum [10])	also measured
O=C(NCCCNCCCNCCCNC(=O)NCCC(c1ccccc1)c1ccccc1)NCCC(c1ccccc1)c1ccccc1	653	–	–	–	–	–	–	–	–	–
S=C(NCCCNCCCCCCCNCCCNC(=S)NC(c1ccccc1)c1ccccc1)NC(c1ccccc1)c1ccccc1	641	138	–	–	–	–	–	–	–	–
S=C(NCCCNCCCCCCNCCCNC(=S)NCC(c1ccccc1)c1ccccc1)NCC(c1ccccc1)c1ccccc1	436	–	–	–	–	–	–	–	–	–
Cl.Cl.S=C(NCCCNCCCCCCNCCCNC(=S)NCc1ccccc1)NCc1ccccc1	106	–	198	Active	Active	> 200000	Active	Active	Active	Ratio IC50 (Plasmodium falciparum [4]): 1.9; Selectivity Index [7]: >1500
CCCNC(=O)NCCCNCCCCCCNCCCNC(=O)NCCC	14100	–	–	–	–	–	–	–	–	–
S=C(NCCCNCCCCNCCCNC(=S)NCCC(c1ccccc1)c1ccccc1)NCCC(c1ccccc1)c1ccccc1	528	1030	–	–	–	–	–	–	–	–
CC(=N)NCCCNCCCCNCCCNC(C)=N	80000	14200	–	–	–	–	–	–	–	–
O=C(NCCCNCCCCNCCCNC(=O)NC(c1ccccc1)c1ccccc1)NC(c1ccccc1)c1ccccc1	691	–	–	–	–	–	–	–	–	–
S=C(NCCCNCCCNCCCNC(=S)NCCC(c1ccccc1)c1ccccc1)NCCC(c1ccccc1)c1ccccc1	1430	1640	–	–	–	–	–	–	–	–
Cl.Cl.O=C(NCCCNCCCCCCCNCCCNC(=O)NCCC(c1ccccc1)c1ccccc1)NCCC(c1ccccc1)c1ccccc1	144	200	163	Active	Active	23900	Active	Active	Active	Ratio IC50 (Plasmodium falciparum [4]): 1.13; Selectivity Index [7]: 166
O=C(NCCCNCCCCNCCCNC(=O)NCCC(c1ccccc1)c1ccccc1)NCCC(c1ccccc1)c1ccccc1	657	517	–	–	–	–	–	–	–	–
Cl.Cl.S=C(NCCCNCCCCNCCCNC(=S)NCc1ccccc1)NCc1ccccc1	355	–	66	inactive	inactive	> 200000	inactive	inactive	inactive	Ratio IC50 (Plasmodium falciparum [4]): 0.19; Selectivity Index [7]: >500; Activity (Plasmodium falciparum [11]): Active
CCNC(=S)NCCCNCCCCCCNCCCNC(=S)NCC	1350	–	–	–	–	–	–	–	–	–
O=C(NCCCNCCCCNCCCNC(=O)NCc1ccccc1)NCc1ccccc1	3480	> 1000	–	–	–	–	–	–	–	–
S=C(NCCCNCCCCCCNCCCNC(=S)Nc1ccccc1)Nc1ccccc1	846	–	–	–	–	–	–	–	–	–
Cl.Cl.O=C(NCCCNCCCCCCCNCCCNC(=O)NC(c1ccccc1)c1ccccc1)NC(c1ccccc1)c1ccccc1	131	–	221	Active	Active	> 200000	Active	Active	Active	Ratio IC50 (Plasmodium falciparum [4]): 1.7; Selectivity Index [7]: >1500
CCCNC(=S)NCCCNCCCCCCNCCCNC(=S)NCCC	425	–	–	–	–	–	–	–	–	–

SMILES	IC50 (Plasmodium falciparum [1]) [nM]	IC50 (Plasmodium falciparum [2]) [nM]	IC50 (Plasmodium falciparum [3]) [nM]	DNA replication inhibition (active/inactive) (Plasmodium falciparum [5])	Activity (Plasmodium falciparum [6])	GI50 (HepG2) [nM]	Activity (Plasmodium falciparum [8])	Activity (Plasmodium falciparum [9])	Activity (Plasmodium falciparum [10])	also measured
Cl.Cl.O=C(NCCCNCCCCCCNCCCNC(=O)Nc1ccccc1)Nc1ccccc1	88	–	26	Active	Active	619000	Active	Active	Active	Ratio IC50 (Plasmodium falciparum [4]): 0.3; Selectivity Index [7]: 7038
O=C(NCCCNCCCCCCNCCCNC(=O)NCc1ccccc1)NCc1ccccc1	339	–	–	–	–	–	–	–	–	–
Cl.Cl.S=C(NCCCNCCCCCCCNCCCNC(=S)NCCC(c1ccccc1)c1ccccc1)NCCC(c1ccccc1)c1ccccc1	253	256	147	Active	Active	24500	Active	Active	Active	Ratio IC50 (Plasmodium falciparum [4]): 0.58; Selectivity Index [7]: 97
O=C(NCCCNCCCCNCCCNC(=O)NCC(c1ccccc1)c1ccccc1)NCC(c1ccccc1)c1ccccc1	408	–	–	–	–	–	–	–	–	–
Cl.Cl.O=C(NCCCNCCCCCCCNCCCNC(=O)NCC(c1ccccc1)c1ccccc1)NCC(c1ccccc1)c1ccccc1	100	–	140	Active	Active	33800	Active	Active	Active	Ratio IC50 (Plasmodium falciparum [4]): 1.4; Selectivity Index [7]: 338
S=C(NCCCNCCCCCCNCCCNC(=S)NCCC(c1ccccc1)c1ccccc1)NCCC(c1ccccc1)c1ccccc1	310	–	–	–	–	–	–	–	–	–
Cl.Cl.S=C(NCCCNCCCCCCNCCCNC(=S)NC(c1ccccc1)c1ccccc1)NC(c1ccccc1)c1ccccc1	211	–	256	Active	Active	> 200000	Active	Active	Active	Ratio IC50 (Plasmodium falciparum [4]): 1.2; Selectivity Index [7]: >500
CC(=N)NCCCNCCCNCCCNC(C)=N	147000	110000	–	–	–	–	–	–	–	–
S=C(NCCCNCCCCNCCCNC(=S)NC(c1ccccc1)c1ccccc1)NC(c1ccccc1)c1ccccc1	433	317	–	–	–	–	–	–	–	–
Cl.Cl.S=C(NCCCNCCCCCCCNCCCNC(=S)NCC(c1ccccc1)c1ccccc1)NCC(c1ccccc1)c1ccccc1	405	–	183	Active	Active	24700	Active	Active	Active	Activity (Plasmodium falciparum [12]): Active; Activity (Plasmodium falciparum [13]): 78%; Activity (Plasmodium falciparum [14]): 20%; Activity (Plasmodium falciparum [15]): 2%
CCNC(=O)NCCCNCCCCCCNCCCNC(=O)NCC	> 15000	–	–	–	–	–	–	–	–	–
N=C(NCCCNCCCCCCCNCCCNC(=N)NC(=N)NCCC(c1ccccc1)c1ccccc1)NC(=N)NCCC(c1ccccc1)c1ccccc1	298	224	–	–	–	–	–	–	–	IC50 (Trypanosoma brucei): 90 nM
CC(=N)NCCCNCCCCCCCNCCCNC(C)=N	–	70300	–	–	–	–	–	–	–	–
S=C(NCCCNCCCNCCCNC(=S)NCC(c1ccccc1)c1ccccc1)NCC(c1ccccc1)c1ccccc1	1320	715	–	–	–	–	–	–	–	–
S=C(NCCCNCCCNCCCNC(=S)NC(c1ccccc1)c1ccccc1)NC(c1ccccc1)c1ccccc1	1080	766	–	–	–	–	–	–	–	–
S=C(NCCCNCCCCNCCCNC(=S)NCC(c1ccccc1)c1ccccc1)NCC(c1ccccc1)c1ccccc1	329	170	200	Active	Active	18900	Active	Active	Active	–
